Test results from ChEMBL document CHEMBL1132592, “Synthesis of novel 2-benzothiopyran and 3-benzothiepin derivatives and their stimulatory effect on bone formation” (J Med Chem, 1999).

Legend:
[1] = target: T1, Alkaline phosphatase, tissue-nonspecific isozyme (Rattus norvegicus) (UniProt P08289); assay: Effect on alkaline phosphatase activity compared to control in culture of rat bone marrow stromal cells, 10E-5 M concentration; assay type: tissue-based
T1 sequence (whole entry): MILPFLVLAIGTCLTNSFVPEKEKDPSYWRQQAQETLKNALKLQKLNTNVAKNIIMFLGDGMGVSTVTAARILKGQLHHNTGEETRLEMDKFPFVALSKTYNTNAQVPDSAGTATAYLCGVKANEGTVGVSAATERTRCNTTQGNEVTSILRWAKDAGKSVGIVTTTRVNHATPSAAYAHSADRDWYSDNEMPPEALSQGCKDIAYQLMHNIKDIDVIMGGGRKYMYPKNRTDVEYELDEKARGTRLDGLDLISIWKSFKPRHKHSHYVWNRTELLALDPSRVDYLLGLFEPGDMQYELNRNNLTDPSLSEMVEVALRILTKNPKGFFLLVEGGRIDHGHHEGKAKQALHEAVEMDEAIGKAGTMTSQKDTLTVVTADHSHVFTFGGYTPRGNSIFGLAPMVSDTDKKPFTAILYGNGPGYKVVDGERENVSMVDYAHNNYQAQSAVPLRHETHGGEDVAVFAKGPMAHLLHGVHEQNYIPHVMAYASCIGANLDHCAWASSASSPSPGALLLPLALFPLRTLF
How it was run: (§1)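 Rat femoral marrow stromal cells subcultured at 4 × 10^4 cells/well in α-MEM with 15% FBS, ascorbate, 10 mM β-glycerophosphate and 10^-7 M dexamethasone. Compound added day 1 to day 10-14, medium refreshed every other day. Lysate ALP (Lowry method) given as fold of control; n = 5–10; Student's t-test.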

[2] = target: T1, Alkaline phosphatase, tissue-nonspecific isozyme (Rattus norvegicus); assay: Effect of 10E-7 M compound on alkaline phosphatase activity compared to control in culture of rat bone marrow stromal cells; how it was run: as §1
[3] = target: T2, Alkaline phosphatase, tissue-nonspecific isozyme (Mus musculus) (UniProt P09242); assay: Alkaline phosphatase stimulatory activity of 10E-5 M compound in culture of MC3T3-E1 in absence of BMP
T2 sequence (whole entry): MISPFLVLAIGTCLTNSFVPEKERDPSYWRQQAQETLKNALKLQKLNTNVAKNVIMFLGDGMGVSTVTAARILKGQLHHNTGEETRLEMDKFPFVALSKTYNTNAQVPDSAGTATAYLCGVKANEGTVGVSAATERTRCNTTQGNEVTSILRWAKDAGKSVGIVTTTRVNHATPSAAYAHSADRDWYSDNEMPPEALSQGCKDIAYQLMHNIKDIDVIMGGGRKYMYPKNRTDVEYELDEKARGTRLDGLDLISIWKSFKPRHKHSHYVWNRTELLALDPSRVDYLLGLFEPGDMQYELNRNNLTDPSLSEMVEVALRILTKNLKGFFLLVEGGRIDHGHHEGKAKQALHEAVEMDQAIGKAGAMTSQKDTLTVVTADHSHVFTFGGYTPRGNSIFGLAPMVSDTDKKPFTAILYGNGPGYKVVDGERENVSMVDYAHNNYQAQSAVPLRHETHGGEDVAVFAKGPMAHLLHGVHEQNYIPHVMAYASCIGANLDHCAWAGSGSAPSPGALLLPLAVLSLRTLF
How it was run: (§2)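 Mouse osteoblastic MC3T3-E1 cells, 3000 cells/well, grown 3 days in α-MEM with 10% FBS, then switched to α-MEM with 1% FBS plus compound, with or without recombinant Xenopus BMP-4/7 heterodimer (3 ng/mL), for 3 more days. ALP in lysate supernatant read as absorbance at 405 nm; mean ± SE, n = 6; Dunnett's test vs matching control.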

[4] = target: T2, Alkaline phosphatase, tissue-nonspecific isozyme (Mus musculus); assay: Alkaline phosphatase stimulatory activity of 10E-5 M compound in culture of MC3T3-E1 in presence of 3 ng/mL of BMP; how it was run: as §2
[5] = target: T1, Alkaline phosphatase, tissue-nonspecific isozyme (Rattus norvegicus); assay: Effect of 10E-5 M compound on alkaline phosphatase activity in culture of rat bone marrow stromal cells; assay type: tissue-based
How it was run: (§3)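 Femoral marrow stromal cells from 7-week-old male Sprague-Dawley rats. Primary culture 1 week in α-MEM (10 mM HEPES pH 7.0, 15% FBS, 2 mM glutamine, 50 μg/mL ascorbate, 10 mM β-glycerophosphate, 10^-7 M dexamethasone), 37 °C, 5% CO2. Subcultured at 4 × 10^4 cells/well; compound (10 mM stock in EtOH-DMSO 1:1 or DMF) from day 1 to day 10-14, medium changed every other day. Lysate ALP (Lowry method) in nmol/min/well; mean ± SE, n = 5–10.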

[6] = target: T2, Alkaline phosphatase, tissue-nonspecific isozyme (Mus musculus); assay: Alkaline phosphatase stimulatory activity of 10E-6 M compound in culture of MC3T3-E1 in absence of BMP; how it was run: as §2
[7] = target: T2, Alkaline phosphatase, tissue-nonspecific isozyme (Mus musculus); assay: Alkaline phosphatase stimulatory activity of 10E-6 M compound in culture of MC3T3-E1 in presence of 3 ng/mL of BMP; how it was run: as §2
[8] = target: T1, Alkaline phosphatase, tissue-nonspecific isozyme (Rattus norvegicus); assay: Effect of 10E-6 M compound on alkaline phosphatase activity in culture of rat bone marrow stromal cells; how it was run: as §3
[9] = target: T1, Alkaline phosphatase, tissue-nonspecific isozyme (Rattus norvegicus); assay: Effect of 10E-7 M compound on alkaline phosphatase activity in culture of rat bone marrow stromal cells; how it was run: as §3

| Compound | ALP activity [1] | other results |
| --- | --- | --- |
| COP(=O)(Cc1ccc(NC(=O)[C@H]2Cc3cc4c(cc3C(=O)[C@H](C)S2)OCO4)cc1)OC | 7.2 | – |
| CCOP(=O)(CCNC(=O)[C@H]1Cc2cc3c(cc2C(=O)[C@H](C)S1)OCO3)OCC | 1.1 | – |
| COP(=O)(OC)c1ccc(NC(=O)C2SCC(=O)c3cc(C4CCCCC4)ccc32)cc1 (stereo not given) | – | ALP activity [2]: 1.5 |
| CCOP(=O)(Cc1ccc(NC(=O)[C@H]2Cc3cc(OC)c(OC)cc3C(=O)[C@H](C)S2)cc1)OCC | 2.3 | – |
| CCOP(=O)(Cc1ccc(NC(=O)[C@@H]2S[C@@H](C)C(=O)c3cc4c(cc32)OCO4)cc1)OCC | 1.2 | – |
| CCOP(=O)(Cc1ccc(NC(=O)[C@@H]2Cc3cc(OC)c(OC)cc3C(=O)CS2)cc1)OCC | – | ALP activity [3]: 0.12; ALP activity [4]: 0.131; ALP activity [5]: 770 |
| CCOP(=O)(Cc1ccc(NC(=O)[C@H]2Cc3ccc(C)cc3C(=O)[C@H](C)S2)cc1)OCC | 1.7 | – |
| CCOP(=O)(OCC)c1ccc(NC(=O)C2SCC(=O)c3cc(C4CCCCC4)ccc32)cc1 (stereo not given) | – | ALP activity [2]: 1.6 |
| Cc1cc2c(cc1C)[C@H](C(=O)Nc1cnccn1)SCC2=O | 1.3 | – |
| CC(C)OP(=O)(Cc1ccc(NC(=O)C2SCC(=O)c3cc(C4CCCCC4)ccc32)cc1)OC(C)C (stereo not given) | – | ALP activity [2]: 2 |
| CC1COP(=O)(Cc2ccc(NC(=O)[C@H]3Cc4cc5c(cc4C(=O)[C@H](C)S3)OCO5)cc2)OC1 (stereo not given in full) | 3 | – |
| CCCOP(=O)(OCCC)c1ccc(NC(=O)C2SCC(=O)c3cc(C4CCCCC4)ccc32)cc1 (stereo not given) | – | ALP activity [2]: 1.5 |
| CC(C)OP(=O)(Cc1ccc(NC(=O)[C@H]2Cc3cc4c(cc3C(=O)[C@H](C)S2)OCO4)cc1)OC(C)C | 3.9 | – |
| CCOP(=O)(CCc1ccc(NC(=O)[C@H]2Cc3cc4c(cc3C(=O)[C@H](C)S2)OCO4)cc1)OCC | 1.9 | – |
| CCOP(=O)(Cc1ccc(NC(=O)[C@H]2Cc3cc4c(cc3C(=O)CS2)OCCO4)cc1)OCC | 1.2 | – |
| C[C@@H]1S[C@@H](C(=O)Nc2nc(-c3ccccc3)cs2)c2cc3c(cc2C1=O)OCO3 | 1.3 | – |
| COc1cc2c(cc1OC)C(=O)CS[C@@H](C(=O)Nc1ccc(CP3(=O)OCC(C)CO3)cc1)C2 (stereo not given in full) | 2.7 | – |
| CCOP(=O)(Cc1ccc(NC(=O)[C@H]2Cc3cc(OC)c(OC)cc3C(=O)[C@H](C(C)C)S2)cc1)OCC | 1.4 | – |
| CCOP(=O)(OCC)c1ccc(NC(=O)[C@H]2Cc3cc4c(cc3C(=O)[C@H](C)S2)OCO4)cc1 | 1.8 | – |
| CCOP(=O)(Cc1ccc(NC(=O)[C@H]2Cc3ccc(C)cc3C(=O)[C@H](c3ccccc3)S2)cc1)OCC | 1.2 | – |

| Compound | ALP activity [1] | other results |
| --- | --- | --- |
| CCOP(=O)(OCC)c1ccc(NC(=O)[C@H]2Cc3cc(C)c(C)cc3C(=O)CS2)cc1 | 2.2 | – |
| CCOP(=O)(Cc1ccc(NC(=O)C2Cc3cc4c(cc3C(=O)C(C)S2)OCO4)cc1)OCC (racemic) | – | ALP activity [3]: 0.178; ALP activity [4]: 0.221; ALP activity [6]: 0.133; ALP activity [7]: 0.162; ALP activity [5]: 1210; ALP activity [8]: 411; ALP activity [9]: 185 |
| CCOP(=O)(Cc1ccc(NC(=O)[C@@H]2Cc3cc4c(cc3C(=O)[C@@H](C)S2)OCO4)cc1)OCC | – | ALP activity [3]: 0.115; ALP activity [4]: 0.131; ALP activity [5]: 566; ALP activity [8]: 160; ALP activity [9]: 166 |
| COc1cc2c(cc1OC)[C@H](C(=O)Nc1ccc(Cl)cc1)SCC2=O | 1.3 | – |
| CCOP(=O)(Cc1ccc(NC(=O)[C@H]2Cc3cc4c(cc3C(=O)[C@H](C(C)C)S2)OCO4)cc1)OCC | 3.3 | – |
| CCOP(=O)(Cc1ccc(NC(=O)C2Cc3cc(OC)c(OC)cc3C(=O)CS2)cc1)OCC (racemic) | – | ALP activity [3]: 0.143; ALP activity [4]: 0.169; ALP activity [5]: 1910 |
| COc1cc2c(cc1OC)C(=O)CS[C@@H](C(=O)Nc1ccc(CP3(=O)OCCCCO3)cc1)C2 | 2.8 | – |
| CCOP(=O)(OCC)c1ccc(NC(=O)[C@H]2Cc3cc(OC)c(OC)cc3C(=O)CS2)cc1 | 2.6 | – |
| COP(=O)(Cc1ccc(NC(=O)C2SCC(=O)c3cc(C4CCCCC4)ccc32)cc1)OC (stereo not given) | – | ALP activity [2]: 1.7 |
| CCOP(=O)(Cc1ccc(NC(=O)[C@H]2Cc3cc4c(cc3C(=O)[C@H](CC)S2)OCO4)cc1)OCC | 4.6 | – |
| CCOP(=O)(Cc1ccc(NC(=O)[C@H]2Cc3cc(OC)c(OC)cc3C(=O)[C@H](CC)S2)cc1)OCC | 1.5 | – |
| CCOP(=O)(Cc1cccc(NC(=O)[C@H]2Cc3cc4c(cc3C(=O)[C@H](C)S2)OCO4)c1)OCC | 1.8 | – |
| CCOP(=O)(Cc1ccccc1NC(=O)C1SCC(=O)c2cc(C3CCCCC3)ccc21)OCC (stereo not given) | – | ALP activity [2]: 1.5 |
| CCOP(=O)(Cc1ccc(NC(=O)[C@H]2Cc3cc(OC)c(OC)cc3C(=O)CS2)cc1)OCC | – | ALP activity [3]: 0.164; ALP activity [4]: 0.199 |
| Cc1cc2c(cc1C)[C@H](C(=O)Nc1cccnc1)SCC2=O | 1.3 | – |
| CC(C)Oc1ccc2c(=O)c(-c3ccccc3)coc2c1 | 1.6 | – |
| O=C1CS[C@@H](C(=O)Nc2ccc(Cl)cc2)c2cc3c(cc21)CCC3 | 1.3 | – |
| CCOP(=O)(CCc1ccc(NC(=O)C2SCC(=O)c3cc(C4CCCCC4)ccc32)cc1)OCC (stereo not given) | – | ALP activity [2]: 1.5 |
| CCCCOP(=O)(Cc1ccc(NC(=O)C2SCC(=O)c3cc(C4CCCCC4)ccc32)cc1)OCCCC (stereo not given) | – | ALP activity [2]: 1.7 |

The next lines start with results.

| ALP activity [1] | Compound | other results |
| --- | --- | --- |
| 2.3 | CCOc1ccc(OCC)c(NC(=O)[C@@H]2SCC(=O)c3cc(C4CCCCC4)ccc32)c1 | – |
| 1.5 | CCOP(=O)(Cc1ccc(NC(=O)[C@@H]2SCC(=O)c3cc(C)c(C)cc32)cc1)OCC | – |
| 1.1 | CCOP(=O)(Cc1ccc(NC(=O)[C@H]2Cc3ccc(Cl)cc3C(=O)CS2)cc1)OCC | – |
| 2.5 | CCOP(=O)(Cc1ccc(NC(=O)[C@@H]2SCC(=O)c3cc(OC)c(OC)cc32)cc1)OCC | – |
| 1.2 | CCOP(=O)(Cc1ccc(NC(=O)[C@@H]2SCC(=O)c3cc4c(cc32)OCO4)cc1)OCC | – |
| 1.5 | CCOP(=O)(Cc1ccc(NC(=O)[C@H]2Cc3ccccc3C(=O)CS2)cc1)OCC | – |
| 1.7 | Cc1ccc(NC(=O)[C@@H]2SCC(=O)c3cc(C4CCCCC4)ccc32)cc1 | – |
| 1.5 | CCOP(=O)(OCC)c1ccc(NC(=O)[C@@H]2SCC(=O)c3cc(C)c(C)cc32)cc1 | – |
| 2 | CCOP(=O)(Cc1ccc(NC(=O)[C@@H]2SCC(=O)c3cc(CC4CCCCC4)ccc32)cc1)OCC | – |
| 2 | O=C1CS[C@@H](C(=O)Nc2ccc(Cl)cc2)c2ccc(C3CCCCC3)cc21 | – |
| 2.9 | CCOP(=O)(Cc1ccc(NC(=O)[C@H]2Cc3cc4c(cc3C(=O)CS2)OCO4)cc1)OCC | – |
| 1.1 | CCOP(=O)(Cc1ccccc1NC(=O)[C@H]1Cc2cc3c(cc2C(=O)[C@H](C)S1)OCO3)OCC | – |
| 1.1 | CCOP(=O)(Cc1ccc(NC(=O)[C@H]2Cc3ccc(C)cc3C(=O)CS2)cc1)OCC | – |
| 1.7 | CCOP(=O)(Cc1ccc(NC(=O)[C@@H]2SCC(=O)c3cc(-c4ccc(Cl)cc4)ccc32)cc1)OCC | – |
| 2.4 | CCOP(=O)(Cc1ccc(NC(=O)[C@@H]2SCC(=O)c3cc(C4CCCCC4)ccc32)cc1)OCC | – |
| 1.1 | CCOP(=O)(OCC)c1ccc(NC(=O)[C@@H]2SCC(=O)c3cc4c(cc32)CCC4)cc1 | – |
